Assay results of several laboratories.
Protocols differ between the studies behind these lines.
Target: Phosphatidylinositol 4,5-bisphosphate 3-kinase catalytic subunit beta isoform (PIK3CB, Homo sapiens, UniProt P42338)

CC1CCCN1c1nccc(-c2cnn3ncccc23)n1 (centres unmarked)  remaining binding (binding; 1 µM): 100%
O=C(c1ccc(Nc2ncc(Cl)c(-c3cc4ccccc4s3)n2)cc1)N1CCC(N2CCCC2)CC1  remaining binding (binding, competition with immobilised ligand; 1 µM): 100%
c1cnn2ncc(-c3ccnc(N4CCC45COC5)n3)c2c1  remaining binding (binding; 1 µM): 62%
O=C(NCc1ncc(C(F)(F)F)cc1Cl)c1ccc2c(c1)C1(CCS(=O)(=O)CC1)[C@H](C1CC1)N2S(=O)(=O)c1ccc(F)cc1  remaining binding (cell-free assay, competition with immobilised ligand; 1 µM): 68%
CN(C)c1nccc(-c2cnn3ncccc23)n1  remaining binding (binding; 1 µM): 50%
O=C(NCCCN1CCOCC1)c1ccc(Nc2ncc(Cl)c(-c3ccc(Cl)s3)n2)cc1  remaining binding (binding, competition with immobilised ligand; 1 µM): 99%
C[C@@H]1CN(c2cc(-c3n[nH]c4ccc(OC5(C)CC5)cc34)ncn2)C[C@H](C)O1  remaining binding (cell-free assay, competition with immobilised ligand; 0.1 µM): 59%
COc1cnc(Nc2cccc(S(N)(=O)=O)c2)nc1N1CCN(c2ccccc2)CC1  remaining binding (binding, competition with immobilised ligand; 1 µM): 86%
CCN1CCN(Cc2ccc(C(=O)Nc3ccc(C)c(Oc4ccc5c(c4)CC(=O)N5)c3)cc2C(F)(F)F)CC1  remaining binding (binding, competition with immobilised ligand; 1 µM): 100%
C=CC(=O)N1CCC(C(=O)NCC(=O)N2CCN(c3nc(-c4cnc(N)nc4C(F)F)nc(N4CCOCC4)n3)CC2)CC1  remaining binding (binding, competition with immobilised ligand; 1 µM): 0.05%
N[C@@H]1CCN(c2nccc(-c3cnn4ncccc34)n2)C1  remaining binding (binding; 1 µM): 100%
CN(c1ccnc(CNc2nc(Nc3ccc4c(c3)CC(=O)N4)ncc2C(F)(F)F)n1)S(C)(=O)=O  remaining binding (cell-free assay, competition with immobilised ligand; 1 µM): 100%
F[C@@H]1CCN(c2nccc(-c3cnn4ncccc34)n2)C1  remaining binding (binding; 1 µM): 100%
c1cncc(-c2cccc(Nc3nccc(NC4CCCCC4)n3)c2)c1  remaining binding (binding, competition with immobilised ligand; 10 µM): 100%
Nc1c(C(=O)NCc2ccc(C(=O)NCCCC3CCCCC3)cc2)cnn1-c1ccccc1  remaining binding (cell-free assay, competition with immobilised ligand; 0.1 µM): 100%
O=C(NCC1CCOCC1)c1n[nH]cc1NC(=O)c1c(F)cccc1F  remaining binding (binding, competition with immobilised ligand; 1 µM): 91%
CNCc1ccccc1-c1csc([C@H](C)Nc2nc(C)nc3cc(OC)c(OC)cc23)c1  remaining binding (cell-free assay, competition with immobilised ligand; 1 µM): 89%
O=C(c1ccc(Nc2nccc(-c3cc4ccccc4s3)n2)cc1)N1CCC(N2CCCC2)CC1  remaining binding (binding, competition with immobilised ligand; 1 µM): 86%
CN(C)C(=O)Cn1cc(-c2nc(C3(c4ccc(-c5cnc(N)nc5)cc4)CC3)no2)cn1  remaining binding (cell-free assay, competition with immobilised ligand; 1 µM): 96%
COc1cnc(Nc2cccc(S(N)(=O)=O)c2)nc1N1CCN(c2ccccc2)C(=O)C1  remaining binding (binding, competition with immobilised ligand; 1 µM): 100%
